“Also recorded” adds a separate entry of the source.
Target: T1, CERT (Homo sapiens, UniProt Q9Y5P4)
T1 sequence (Q9Y5P4 1-598 isoform Q9Y5P4-2): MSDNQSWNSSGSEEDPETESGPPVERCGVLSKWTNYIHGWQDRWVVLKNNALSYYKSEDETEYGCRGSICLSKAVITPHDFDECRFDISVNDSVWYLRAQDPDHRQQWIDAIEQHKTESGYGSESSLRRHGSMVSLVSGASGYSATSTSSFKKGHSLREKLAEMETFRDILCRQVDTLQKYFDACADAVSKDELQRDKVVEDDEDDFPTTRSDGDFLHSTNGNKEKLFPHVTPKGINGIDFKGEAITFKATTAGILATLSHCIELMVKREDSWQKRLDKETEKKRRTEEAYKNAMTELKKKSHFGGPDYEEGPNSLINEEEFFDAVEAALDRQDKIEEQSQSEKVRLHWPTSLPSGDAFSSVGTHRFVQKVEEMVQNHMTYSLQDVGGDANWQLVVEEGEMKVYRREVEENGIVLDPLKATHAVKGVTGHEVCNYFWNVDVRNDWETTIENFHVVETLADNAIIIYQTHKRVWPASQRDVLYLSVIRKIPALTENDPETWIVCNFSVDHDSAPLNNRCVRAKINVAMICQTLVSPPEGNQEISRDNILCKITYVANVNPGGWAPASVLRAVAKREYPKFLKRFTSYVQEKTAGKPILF
Assay: NanoBRET live-cell CERT assay
Format: cell-based
Conditions: cells pre-treated with SACLAC
In short: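 HeLa cells (or CERT-deficient HeLa) were transfected with NLuc fused N-terminally to full-length CERT, split into 96-well plates next day and incubated overnight. Nano-Glo Vivazine live-cell substrate was added, then NR-Cer acceptor (0.2 µM, or titrated) with test compound. mBRET was read relative to untreated (100% BRET). Library screen at 0.2 µM in single determination; dose-response in triplicate, Hill fit.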

CCCCCCCCCCCCCCC[C@@H](O)[C@H](CO)NC(=O)CCl [SACLAC]
mBRET after pre-treatment with acid ceramidase inhibitor: no effect on BRET efficiency; also recorded: only slightly elevated mBRET values
